Measured values reported in paper PMC3689924 (Pharmacology, 2012).
“And” between values parts separate entries of the source, which are not always exact repeats. Equal entries are not always repeated. “Also recorded” adds a separate entry of the source. Where two headings read alike, the source gives them in different places.

What was measured:
Pgp at the human BBB = details: cited from earlier work
[1] = assay type: in vitro ADME, human; details: for TQD concentration in plasma after storage: mean±SD of four determinations
Summary of the method: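 Plasma was spiked at 0.1, 0.5 and 2.0 μg/ml and split into 16 aliquots per level. Four aliquots were analysed by HPLC at once as the baseline. The rest were stored 24 h, 1 month or 3 months at RT, 4°C, −20°C or −80°C, then quantified. Results are given as mean of four determinations and percent of baseline; stability criterion was 95%.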

[2] = assay type: in vivo, human; details: for t½: terminal elimination
Summary of the method: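 Healthy males (n=5 per dose group). Vehicle stock of 20% ethanol/80% propylene glycol, diluted to 0.6 mg/ml in 5% dextrose, infused i.v. at 375 ml/h to target dose. Heparinised blood taken pre-dose, at 25/50/75% and end of infusion, then to 1440 min. Plasma methanol-precipitated, C18 HPLC-MS, calibration 0.005–5 μg/ml, LLOQ 5 ng/ml. Cmax observed; AUC0-n, Vss, CL, t½ calculated.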

Pgp [3] = details: at low concentrations; cited from earlier work
[4] = Safety and tolerability of single i.v. doses of TQD in healthy volunteers; assay type: in vivo, human
Summary of the method: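 15 healthy males were given single i.v. infusions at 4, 6 or 8 mg/kg and kept on the ward under continuous observation until 24 h after infusion end. Blood pressure, heart rate and ECG were recorded repeatedly over the first 24 h. Monitoring included clinical chemistry, coagulation, haematology and adverse events. Physical examination, vital signs, AE check, and blood and urine analysis were repeated within one week.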

[5] = system: breast cancer resistance protein (BCRP); details: at low concentrations; cited from earlier work
Pgp [6] = details: 2 mg/kg dose; cited from earlier work
[7] = 4 mg/kg BW i.v. infusion, individual subjects 1-5
[8] = 6 mg/kg BW i.v. infusion, individual subjects 6-10
[9] = 8 mg/kg BW i.v. infusion, individual subjects 11-15
[10] = single i.v. doses up to 8 mg/kg BW

COc1cc2c(cc1OC)CN(CCc1ccc(NC(=O)c3cc(OC)c(OC)cc3NC(=O)c3cnc4ccccc4c3)cc1)CC2 [TQD, tariquidar]
increase in (R)-[11C]verapamil brain distribution (Pgp at the human BBB; 8 mg/kg TQD dose, healthy subjects, PET): 3 fold
inhibition of Pgp at the human BBB (Pgp at the human BBB; 8 mg/kg TQD dose, plateau in concentration-response curve): complete inhibition
EC50 (Pgp at the human BBB; read-out: half-maximum effect concentration (EC50) for functional inhibition of Pgp at the human BBB): 669 nM
percent of baseline ([1]; 0.1 μg/ml, 4°C, 1 month): 7.2%
TQD concentration in plasma after storage ([1]; 0.1 μg/ml, 4°C, 1 month): 0.007 ± 0.001 µg/mL
percent of baseline ([1]; 0.1 μg/ml, 4°C, 3 months): 3.1%
TQD concentration in plasma after storage ([1]; 0.1 μg/ml, 4°C, 3 months): 0.003 ± 0.000 µg/mL
percent of baseline ([1]; 0.1 μg/ml, 4°C, 24 h): 99%
TQD concentration in plasma after storage ([1]; 0.1 μg/ml, 4°C, 24 h): 0.099 ± 0.003 µg/mL
percent of baseline ([1]; 0.1 μg/ml, RT, 1 month): 8.6%
TQD concentration in plasma after storage ([1]; 0.1 μg/ml, RT, 1 month): 0.008 ± 0.000 µg/mL
percent of baseline ([1]; 0.1 μg/ml, RT, 3 months): 3.0%
TQD concentration in plasma after storage ([1]; 0.1 μg/ml, RT, 3 months): 0.003 ± 0.000 µg/mL
percent of baseline ([1]; 0.1 μg/ml, RT, 24 h): 100%
TQD concentration in plasma after storage ([1]; 0.1 μg/ml, RT, 24 h): 0.10 ± 0.004 µg/mL
percent of baseline ([1]; 0.1 μg/ml, −20°C, 1 month): 73.9%
TQD concentration in plasma after storage ([1]; 0.1 μg/ml, −20°C, 1 month): 0.073 ± 0.005 µg/mL
percent of baseline ([1]; 0.1 μg/ml, −20°C, 3 months): 40.8%
TQD concentration in plasma after storage ([1]; 0.1 μg/ml, −20°C, 3 months): 0.041 ± 0.004 µg/mL
percent of baseline ([1]; 0.1 μg/ml, −20°C, 24 h): 100%
TQD concentration in plasma after storage ([1]; 0.1 μg/ml, −20°C, 24 h): 0.10 ± 0.002 µg/mL
percent of baseline ([1]; 0.1 μg/ml, −80°C, 1 month): 78.1%
TQD concentration in plasma after storage ([1]; 0.1 μg/ml, −80°C, 1 month): 0.078 ± 0.006 µg/mL
percent of baseline ([1]; 0.1 μg/ml, −80°C, 3 months): 69.1%
TQD concentration in plasma after storage ([1]; 0.1 μg/ml, −80°C, 3 months): 0.069 ± 0.005 µg/mL
percent of baseline ([1]; 0.1 μg/ml, −80°C, 24 h): 98%
TQD concentration in plasma after storage ([1]; 0.1 μg/ml, −80°C, 24 h): 0.098 ± 0.003 µg/mL
percent of baseline ([1]; 0.5 μg/ml, 4°C, 1 month): 11.2%
TQD concentration in plasma after storage ([1]; 0.5 μg/ml, 4°C, 1 month): 0.056 ± 0.003 µg/mL
percent of baseline ([1]; 0.5 μg/ml, 4°C, 3 months): 3.4%
TQD concentration in plasma after storage ([1]; 0.5 μg/ml, 4°C, 3 months): 0.017 ± 0.001 µg/mL
percent of baseline ([1]; 0.5 μg/ml, 4°C, 24 h): 102%
TQD concentration in plasma after storage ([1]; 0.5 μg/ml, 4°C, 24 h): 0.51 ± 0.023 µg/mL
percent of baseline ([1]; 0.5 μg/ml, RT, 3 months): 1.7%
TQD concentration in plasma after storage ([1]; 0.5 μg/ml, RT, 3 months): 0.008 ± 0.001 µg/mL
percent of baseline ([1]; 0.5 μg/ml, RT, 24 h): 98%
TQD concentration in plasma after storage ([1]; 0.5 μg/ml, RT, 24 h): 0.49 ± 0.033 µg/mL
percent of baseline ([1]; 0.5 μg/ml, −20°C, 1 month): 77.6%
TQD concentration in plasma after storage ([1]; 0.5 μg/ml, −20°C, 1 month): 0.38 ± 0.021 µg/mL
percent of baseline ([1]; 0.5 μg/ml, −20°C, 3 months): 36.4%
TQD concentration in plasma after storage ([1]; 0.5 μg/ml, −20°C, 3 months): 0.18 ± 0.014 µg/mL
percent of baseline ([1]; 0.5 μg/ml, −20°C, 24 h): 99%
TQD concentration in plasma after storage ([1]; 0.5 μg/ml, −20°C, 24 h): 0.49 ± 0.014 µg/mL
percent of baseline ([1]; 0.5 μg/ml, −80°C, 1 month): 82.3%
TQD concentration in plasma after storage ([1]; 0.5 μg/ml, −80°C, 1 month): 0.41 ± 0.030 µg/mL
percent of baseline ([1]; 0.5 μg/ml, −80°C, 3 months): 53.9%
TQD concentration in plasma after storage ([1]; 0.5 μg/ml, −80°C, 3 months): 0.27 ± 0.023 µg/mL
percent of baseline ([1]; 0.5 μg/ml, −80°C, 24 h): 100%
TQD concentration in plasma after storage ([1]; 0.5 μg/ml, −80°C, 24 h): 0.50 ± 0.025 µg/mL
percent of baseline ([1]; 2.0 μg/ml, 4°C, 1 month): 9.5%
TQD concentration in plasma after storage ([1]; 2.0 μg/ml, 4°C, 1 month): 0.19 ± 0.004 µg/mL
percent of baseline ([1]; 2.0 μg/ml, 4°C, 3 months): 5.6%
TQD concentration in plasma after storage ([1]; 2.0 μg/ml, 4°C, 3 months): 0.11 ± 0.006 µg/mL
percent of baseline ([1]; 2.0 μg/ml, 4°C, 24 h): 98.5%
TQD concentration in plasma after storage ([1]; 2.0 μg/ml, 4°C, 24 h): 1.97 ± 0.050 µg/mL
percent of baseline ([1]; 2.0 μg/ml, RT, 1 month): 9.1%
TQD concentration in plasma after storage ([1]; 2.0 μg/ml, RT, 1 month): 0.18 ± 0.003 µg/mL
percent of baseline ([1]; 2.0 μg/ml, RT, 3 months): 2.8%
TQD concentration in plasma after storage ([1]; 2.0 μg/ml, RT, 3 months): 0.054 ± 0.004 µg/mL
percent of baseline ([1]; 2.0 μg/ml, RT, 24 h): 101%
TQD concentration in plasma after storage ([1]; 2.0 μg/ml, RT, 24 h): 2.02 ± 0.081 µg/mL
percent of baseline ([1]; 2.0 μg/ml, −20°C, 1 month): 75.8%
TQD concentration in plasma after storage ([1]; 2.0 μg/ml, −20°C, 1 month): 1.51 ± 0.065 µg/mL
percent of baseline ([1]; 2.0 μg/ml, −20°C, 3 months): 48.3%
TQD concentration in plasma after storage ([1]; 2.0 μg/ml, −20°C, 3 months): 0.97 ± 0.084 µg/mL
percent of baseline ([1]; 2.0 μg/ml, −20°C, 24 h): 99%
TQD concentration in plasma after storage ([1]; 2.0 μg/ml, −20°C, 24 h): 1.98 ± 0.075 µg/mL
percent of baseline ([1]; 2.0 μg/ml, −80°C, 1 month): 80.6%
TQD concentration in plasma after storage ([1]; 2.0 μg/ml, −80°C, 1 month): 1.62 ± 0.068 µg/mL
percent of baseline ([1]; 2.0 μg/ml, −80°C, 3 months): 61.5%
TQD concentration in plasma after storage ([1]; 2.0 μg/ml, −80°C, 3 months): 1.23 ± 0.056 µg/mL
percent of baseline ([1]; 2.0 μg/ml, −80°C, 24 h): 100.5%
TQD concentration in plasma after storage ([1]; 2.0 μg/ml, −80°C, 24 h): 2.01 ± 0.064 µg/mL
concentration dependency of degradation rate in plasma ([1]; 0.1, 0.5 and 2.0 μg/ml): No concentration dependency
stability in plasma on storage longer than 24 h ([1]; 1 month, 3 months, even at −80°C): pronounced degradation
stability in plasma (criterion 95%) ([1]; 24 h at RT, 4°C, −20°C and −80°C): stable
concentration remaining relative to original values ([1]; one month at −20°C): 74-78%
concentration remaining relative to original values ([1]; one month at −80°C): 78-82%
concentration remaining relative to original concentration ([1]; one month of storage at RT or at 4°C): approximately 10%
CL [2, 7]: 11.29 L/h and 7.39 L/h and 9.22 L/h and 10.11 L/h
Vss [2, 7]: 530 L and 571 L and 384 L and 445 L
tmax [2, 7]: 1.38 h and 1.45 h and 1.55 h and 1.40 h
t½ [2, 7]: 33 h and 55 h and 30 h and 31 h
CL [2, 8]: 13.99 L/h and 15.15 L/h and 13.53 L/h and 11.35 L/h
Vss [2, 8]: 645 L and 509 L and 680 L and 312 L and 559 L
tmax [2, 8]: 2.45 h and 1.83 h and 2.23 h
t½ [2, 8]: 34 h and 26 h and 33 h and 16 h and 35 h
CL [2, 9]: 15.41 L/h and 16.21 L/h and 20.85 L/h and 22.15 L/h
Vss [2, 9]: 521 L and 667 L and 380 L and 616 L
tmax [2, 9]: 2.42 h and 2.28 h and 2.70 h and 2.26 h
Cmax ([2]; 8 mg/kg BW i.v. infusion, individual subjects 11-15, plasma): 1920 ng/mL and 1050 ng/mL and 1870 ng/mL and 1660 ng/mL
t½ [2, 9]: 21 h and 25 h and 30 h and 14 h
concentration of possible metabolites in plasma samples ([2]; all plasma samples, 4-8 mg/kg i.v.): below the detection limit; also recorded: could not detect any metabolites
dose dependency of plasma exposure AUC0-n ([2]; dose range from 2 to 8 mg/kg i.v.): largely increase linearly
transport by Pgp (Pgp [3]): transported
cases of metallic taste in the mouth ([4]; 15 subjects, 4-8 mg/kg i.v.): five cases
heart rate, blood pressure and ECG ([4]; during and after TQD administration): did not significantly change
dose limiting toxicities ([4]; single i.v. doses 4, 6, 8 mg/kg): No dose limiting toxicities
serious or severe AEs [4, 10]: no serious or severe AEs
tolerability [4, 10]: generally well tolerated
blood chemistries, complete blood count and coagulation ([4]; whole study period): No subject had any significant change
transport by breast cancer resistance protein (BCRP) [5]: transported
inhibition of Pgp-mediated rhodamine 123 efflux from CD56-positive lymphocytes (Pgp [6]): fully inhibit
